IC50, inhibition and Activity data for one compound are collected here from ChEMBL document CHEMBL5033990, “Novel Aryl-Substituted Pyrimidones as Inhibitors of 3-Mercaptopyruvate Sulfurtransferase with Antiproliferative Efficacy in Colon Cancer” (J Med Chem, 2021).

The subject of assay [1] is MC-38. The assay is described as follows: Antiproliferative activity against mouse MC38 cells assessed as inhibition of cell proliferation measured after 48 hrs by IncuCyte live-cell imaging assay. The conditions noted are these: MC-38, 48 h. The format is functional, cell-based.
Assay [2] can be described thus: Inhibition of recombinant human 3-MST expressed in Escherichia coli assessed as inhibition of H2S generation using 3-MP as substrate preincubated with enzyme for 1 hr followed by incubation with substrate for 1 hr by AzMC probe based fluorescence analysis. The procedure, abridged:
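Same 3-MST/3-MP/AzMC assay, 1 h preincubation then 1 h kinetic read, at 3, 10, 30, 100 and 300 μM (final DMSO 0.3%). Run for compounds inhibiting at least 60% at 100 μM. Three experiments in triplicate. IC50 from nonlinear fit of data taken between min 20 and 40 of the 60 min read.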

Assay [3] deals with MC-38. In words: Antiproliferative activity against mouse MC38 cells assessed as inhibition of cell proliferation measured after 24 hrs by MTT assay. The assay is classed as functional, cell-based. The conditions noted are these: MC-38, 24 h. (Formazan colour is commonly taken as a measure of viable cells.)
Assay [4] has as its system CT26. The assay is described as follows: Antiproliferative activity against mouse CT26 cells assessed as inhibition of cell proliferation measured after 24 hrs by MTT assay. The format is functional, cell-based. The conditions noted are these: CT26, 24 h.
Assay [5] concerns CT26. In words: Inhibition of 3-MST in mouse CT26 cells assessed as inhibition of H2S generation at 300 uM incubated for 4 hrs by AzMC probe based fluorescence analysis. The assay is classed as cell-based. The procedure, abridged:
(§1)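 Cells seeded at 60,000/well in 8-well chambers and allowed to adhere overnight. Exposed to 300 μM compound for 4 h, then supernatant replaced with 1 mM AzMC in HBSS plus glucose for 1 h. Fluorescence imaged by microscopy; mean pixel intensity expressed as percent of control.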

Assay [6] concerns Mus musculus. The assay is described as follows: Antitumor activity against mouse MC38 cells xenografed in C57BL/6 mouse assessed as euthanasia rate at 20 mg/kg, ip administered daily for 2 weeks and measured on day 32 (reference value: 75%). The assay is classed as functional, MC-38. The settings on record: time 32 day.
Assay [7] deals with CT26. The assay is described as follows: Antiproliferative activity against mouse CT26 cells assessed as inhibition of cell proliferation measured after 48 hrs by IncuCyte live-cell imaging assay. The assay is classed as functional, cell-based. The conditions noted are these: CT26, 48 h.
Assay [8] concerns MC-38. In words: Antitumor activity against mouse MC38 cells xenografed in C57BL/6 mouse assessed as reduction in tumor growth at 20 mg/kg, ip administered daily for 2 weeks by caliper analysis. The assay is classed as functional, organism-based.
The test system of assay [9] is MC38. The assay is described as follows: Inhibition of 3-MST in mouse MC38 cells assessed as inhibition of H2S generation at 300 uM incubated for 4 hrs by AzMC probe based fluorescence analysis. The format is cell-based. In short, it runs like this: as §1
The species named for assay [10] is Homo sapiens. In words: Inhibition of recombinant human 3-MST expressed in Escherichia coli assessed as inhibition of H2S generation using 3-MP as substrate at 100 uM preincubated with enzyme for 1 hr followed by incubation with substrate for 1 hr by AzMC probe based fluorescence analysis. The settings on record: time 2.0 hrs. In short, it runs like this:
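Human recombinant 3-MST, 3 μg/well, in 50 mM Tris-HCl pH 8 preincubated 1 h at 37 °C with compound at 100 μM (from 100 mM DMSO stock). Then 2 mM 3-MP (no extra sulfur acceptor) and 10 μM AzMC added. Fluorescence read kinetically 1 h at 37 °C, ex 365/em 450 nm. Percent inhibition, mean of three replicates.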

Activity calls are given as the source filed them. No cut-off for these calls is given here.

One may read the IC50 as the concentration that gives 50% inhibition. In general, inhibition refers to the change of the read-out against control, counted positive when it falls. Turning to `Cc1cc(=O)[nH]c(SCC(=O)c2cccc3ccccc23)n1`, the IC50 in [1] was determined as 101 µM; in assay [2], 15.6 µM; in assay [3], 221 µM; in [4], 243 µM; in [7], 207 µM. The inhibition result in assay [5] and in assay [9] was “Active” in each case. Besides, the Activity in assay [6] is listed as 67%. Moreover, the result in assay [8] was inactive. The inhibition in [10] stood at 68%.
